Common to all, as to assay type: functional
Test [1] can be described thus: In vitro determination of lactone level in human plasma after administration of compound at 0 hour. Summed up: (§1)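 Drug (500 ng, in methanol) added to 1 mL of human or mouse plasma and incubated at 37 °C. 100-µL aliquots taken at 0.5–6 h. Analysis by C-8 HPLC (30% acetonitrile/water/0.1% acetic acid) with fluorescence at 347/418 nm. Percent lactone: lactone/total drug for the parent; drug at each time relative to t = 0 for the ester.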

Test [2] is described as follows: In vitro determination of lactone level in human plasma after administration of compound at 1 hour. Summed up: as §1
A short description of test [3]: In vitro determination of lactone level in human plasma after administration of compound at 6 hour. Summed up: as §1
For test [4], the system named is Mus musculus. The test is described as follows: In vitro determination of lactone level in mouse plasma after administration of compound at 0 hour. A digest of the protocol: as §1
Test [5] concerns Mus musculus. The test is described as follows: In vitro determination of lactone level in mouse plasma after administration of compound at 1 hour. Summed up:
as §1

Test [6] relates to Mus musculus. The test is described as follows: In vitro determination of lactone level in mouse plasma after administration of compound at 6 hour. A digest of the protocol: as §1
A short description of test [7]: In vitro determination of lactone level in human plasma after administration of compound at 2 hour. Summed up: as §1
Test [8] in a line: In vitro determination of lactone level in human plasma after administration of compound at 4 hour. Summed up:
as §1

The subject of test [9] is Mus musculus. The test is described as follows: Change in the body weight of mice during the test time period after 34 days at a dose of 7 mg/kg.
For test [10], the system named is Mus musculus. Kind of test: Change in the body weight of mice during the test time period after 21 days at a dose of 5 mg/kg.
Test [11] relates to Mus musculus. Kind of test: Change in the body weight of mice during the test time period after 21 days at a dose of 6 mg/kg.
Test [12] concerns Mus musculus. The test is described as follows: Change in the body weight of mice during the test time period after 21 days at a dose of 7 mg/kg.
Test [13] concerns Mus musculus. Kind of test: Change in the body weight of mice during the test time period after 21 days at a dose of 8 mg/kg.
For test [14], the system named is Mus musculus. The test is described as follows: Change in the body weight of mice during the test time period after 27 days at a dose of 5 mg/kg.
Test [15] concerns Mus musculus. The test is described as follows: Change in the body weight of mice during the test time period after 27 days at a dose of 6 mg/kg.
In test [16] the test system is Mus musculus. Kind of test: Change in the body weight of mice during the test time period after 27 days at a dose of 7 mg/kg.
Test [17] has as its system Mus musculus. Kind of test: Change in the body weight of mice during the test time period after 27 days at a dose of 8 mg/kg.
The test system of test [18] is Mus musculus. The test is described as follows: Change in the body weight of mice during the test time period after 34 days at a dose of 5 mg/kg.
Test [19] has as its system Mus musculus. The test is described as follows: Change in the body weight of mice during the test time period after 34 days at a dose of 6 mg/kg.
Test [20] has as its system Mus musculus. Kind of test: Change in the body weight of mice during the test time period after 34 days at a dose of 8 mg/kg.
The subject of test [21] is Mus musculus. The test is described as follows: Change in the body weight of mice during the test time period after 41 days at a dose of 5 mg/kg.
In test [22] the test system is Mus musculus. Kind of test: Change in the body weight of mice during the test time period after 41 days at a dose of 6 mg/kg.
Test [23] deals with Mus musculus. The test is described as follows: Change in the body weight of mice during the test time period after 41 days at a dose of 7 mg/kg.
In test [24] the test system is Mus musculus. The test is described as follows: Change in the body weight of mice during the test time period after 41 days at a dose of 8 mg/kg.
Test [25] relates to Mus musculus. Kind of test: Change in the body weight of mice during the test time period after 48 days at a dose of 5 mg/kg.
The subject of test [26] is Mus musculus. Kind of test: Change in the body weight of mice during the test time period after 48 days at a dose of 6 mg/kg.
Test [27] concerns Mus musculus. The test is described as follows: Change in the body weight of mice during the test time period after 48 days at a dose of 7 mg/kg.
Test [28] concerns Mus musculus. The test is described as follows: Change in the body weight of mice during the test time period after 48 days at a dose of 8 mg/kg.
Test [29] has as its system Mus musculus. Kind of test: Change in the body weight of mice during the test time period after 56 days at a dose of 5 mg/kg.
Test [30] has as its system Mus musculus. The test is described as follows: Change in the body weight of mice during the test time period after 56 days at a dose of 6 mg/kg.
The subject of test [31] is Mus musculus. Kind of test: Change in the body weight of mice during the test time period after 56 days at a dose of 7 mg/kg.
Test [32] relates to Mus musculus. The test is described as follows: Change in the body weight of mice during the test time period after 56 days at a dose of 8 mg/kg.
Test [33] concerns Mus musculus. The test is described as follows: In vitro determination of lactone level in mouse plasma after administration of compound at 2 hour. A digest of the protocol:
as §1

Test [34] has as its system Mus musculus. The test is described as follows: In vitro determination of lactone level in mouse plasma after administration of compound at 4 hour. Summed up:
as §1

The test system of test [35] is Mus musculus. The test is described as follows: In vitro determination of tlactone level in mouse plasma after administration of compound at 0 hour. A digest of the protocol: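 Mouse plasma (1 mL) was spiked with 500 ng drug in methanol and incubated at 37 °C, with aliquots taken over time starting at t = 0 h. Percent lactone was derived by reverse-phase C-8 HPLC with fluorescence detection and peak-area integration. For parent camptothecins it was lactone/total drug; for esters it was drug at each time point/drug at t = 0 h.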

Each structure is given as a SMILES string.

In the case of `CCC(=O)O[C@]1(CC)C(=O)OCc2c1cc1n(c2=O)Cc2cc3c([N+](=O)[O-])cccc3nc2-1`, the Lactone amounted to 100% in [1]; 93.7% in test [2]; 64.4% in test [3]; 100% in the test with Mus musculus [4]; 97.7% in the test with Mus musculus [5]; 84.3% with Mus musculus [6].
`CCC(=O)O[C@]1(CC)C(=O)OCc2c1cc1n(c2=O)Cc2cc3ccccc3nc2-1` [CAMPTOTHECIN-20-O-PROPIONATE]: the Lactone was determined as 100% in test [1]; 86% in [2]; 77% in test [7]; 68% in test [8]; 56% in test [3]; 100% with Mus musculus [4]. In addition, the results for the Lactone in the test on Mus musculus [5] and in the test on Mus musculus [6] were 97.5% and 85%, respectively. Moreover, the Body weight in the test with Mus musculus [9] was determined as 30.6 g; with Mus musculus [10], 33 g; in the test on Mus musculus [11], 32.9 g; in the test with Mus musculus [12], 30.8 g; in the test on Mus musculus [13], 32.9 g; in the test on Mus musculus [14], 33.7 g. Moreover, the Body weight in the test with Mus musculus [15] turned out to be 33.4 g; in the test with Mus musculus [16], 31.7 g; in the test with Mus musculus [17], 34.1 g; in the test with Mus musculus [18], 34.4 g; in the test with Mus musculus [19] it was 33.8 g; in the test on Mus musculus [20], 34 g. Further, the Body weight in the test on Mus musculus [21] was 33.5 g; in the test with Mus musculus [22], 33.5 g; in the test with Mus musculus [23], 31.1 g; with Mus musculus [24] it was 33.4 g; with Mus musculus [25], 32.9 g; in the test with Mus musculus [26], 34 g. The Body weight with Mus musculus [27] was 31.6 g; in the test on Mus musculus [28], 33.9 g; with Mus musculus [29], 33.2 g; in the test on Mus musculus [30] it was 32.2 g; in the test on Mus musculus [31], 31.5 g; with Mus musculus [32], 33.2 g.
Turning to `CC[C@@]1(O)C(=O)OCc2c1cc1n(c2=O)Cc2cc3ccccc3nc2-1` [CAMPTOTHECIN], the Lactone amounted to 100% in test [1]; 12% in test [2]; 0.5% in test [7]; 0% in [8]; 0% in test [3]; 42% in the test on Mus musculus [5]. Moreover, the Lactone with Mus musculus [33] was found to be 35%; in the test on Mus musculus [34], 18%; with Mus musculus [6], 18%; in the test on Mus musculus [35], 100%.
With `CC[C@@]1(O)C(=O)OCc2c1cc1n(c2=O)Cc2cc3c([N+](=O)[O-])cccc3nc2-1` [RUBITECAN], the Lactone in test [1] was determined as 100%; in [2] it was 7%; in test [3], 0%; in the test with Mus musculus [4] it was 100%; with Mus musculus [5] it was 30%.
